Key:
Settings in all cases: in vivo
Mus musculus [1] = species: Mus musculus; experiment: Distribution of compound in lungs tissue of mice after 24 hr injection time was determined; format: ADME, organism-based, Lung
Summary of the method: (§1)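 Healthy athymic nude mice (balb/c nu/nu, 20–25 g, both sexes) received 50–400 KBq radioiodinated bisphosphonate in 100 µL phosphate buffer pH 6–7 by tail-vein injection. Three animals were sacrificed per time point. Tissues were excised, weighed and gamma-counted. Values are % injected dose per gram tissue, mean ± 1 SD, n = 3.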

Mus musculus [2] = species: Mus musculus; experiment: Distribution of compound in skull tissue of mice after 24 hr injection time was determined; format: ADME, organism-based; summary of the method: as §1
Mus musculus [3] = species: Mus musculus; experiment: Distribution of compound in kidneys tissue of mice after 24 hr injection time was determined; format: ADME, organism-based, Kidney; summary of the method: as §1
Mus musculus [4] = species: Mus musculus; experiment: Distribution of compound in liver tissue of mice after 24 hr injection time was determined; format: ADME, organism-based; summary of the method: as §1
Mus musculus [5] = species: Mus musculus; experiment: Distribution of compound in heart tissue of mice after 24 hr injection time was determined; format: ADME, organism-based; summary of the method: as §1
Mus musculus [6] = species: Mus musculus; experiment: Distribution of compound in intestine tissue of mice after 24 hr injection time was determined; format: ADME, organism-based; summary of the method: as §1
Mus musculus [7] = species: Mus musculus; experiment: Distribution of compound in spleen tissue of mice after 24 hr injection time was determined; format: ADME, organism-based; summary of the method: as §1
Mus musculus [8] = species: Mus musculus; experiment: Distribution of compound in stomach tissue of mice after 24 hr injection time was determined; format: ADME, organism-based; summary of the method: as §1
Mus musculus [9] = species: Mus musculus; experiment: Distribution of compound in thyroid tissue of mice after 24 h injection time was determined; format: ADME, organism-based, Thyroid gland
Summary of the method: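 Healthy athymic nude balb/c nu/nu mice (20–25 g) received 50–400 KBq radioiodinated bisphosphonate in 100 μL phosphate buffer, pH 6–7, by tail-vein injection. Three animals were sacrificed per time point. Thyroid-containing tissue was excised, weighed and gamma-counted. Values are % of injected dose, mean ± 1 SD of three mice.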

Mus musculus [10] = species: Mus musculus; experiment: Distribution of compound in blood tissue of mice after 24 hr injection time was determined; format: ADME, organism-based; summary of the method: as §1
Mus musculus [11] = species: Mus musculus; experiment: Distribution of compound in femur tissue of mice after 24 hr injection time was determined; format: ADME, organism-based; summary of the method: as §1

Injected (Mus musculus [1]): 0.21% | Injected (Mus musculus [2]): 10.36% | Injected (Mus musculus [3]): 0.85% | Injected (Mus musculus [4]): 0.35% | Injected (Mus musculus [5]): 0.06% | Injected (Mus musculus [6]): 0.05% | Injected (Mus musculus [7]): 0.17% | Injected (Mus musculus [8]): 0.04% | Injected (Mus musculus [9]): 0.02% | Injected (Mus musculus [10]): 0.02% | Injected (Mus musculus [11]): 8.84%
Compound: O=P(O)(O)C(CCc1cccc(I)c1)P(=O)(O)O
